# iPSC survival up: enhancers of human iPSC single-cell survival | hiPSC single-cell survival, ATPlite luminescence; 100% = ROCK inhibitor wells, 0% = DMSO | survival enhancement, % at 20 µM | 360,000 compounds, 0.044% hits | AID 602274; in the data active = survival enhancement above about 18%;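 note: cells exposed to compounds for 16 hours before the ATP read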
# FAS-TE inh: blocks the thioesterase domain of human fatty acid synthase; P49327; recombinant FAS-TE, OMFH fluorogenic substrate, fluorescence endpoint; inhibition, % at 15 µM; 360,000 compounds, 0.67% hits; AID 602261;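 active = compounds whose normalised, plate-corrected inhibition of enzyme fluorescence in the single-dose primary screen is 50% or more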;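 note: 0% = DMSO with enzyme and 100% = substrate without enzyme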
# SENP1 FRET inh: blocks the human SENP1 SUMO protease catalytic domain. Q9P0U3. recombinant SENP1 catalytic domain, CyPet-SUMO1-YPet FRET cleavage. inhibition, % at 10 µM. 360,000 compounds, 0.21% hits;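 active = inhibition at least 30% at 10 µM, raw YFP signal under a set limit, fluorescence ratio 0.5 to 1.5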;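 note: 0% = enzyme with DMSO and 100% = no enzyme wells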
# Target sequence (Q9P0U3 419-644 limits assumed): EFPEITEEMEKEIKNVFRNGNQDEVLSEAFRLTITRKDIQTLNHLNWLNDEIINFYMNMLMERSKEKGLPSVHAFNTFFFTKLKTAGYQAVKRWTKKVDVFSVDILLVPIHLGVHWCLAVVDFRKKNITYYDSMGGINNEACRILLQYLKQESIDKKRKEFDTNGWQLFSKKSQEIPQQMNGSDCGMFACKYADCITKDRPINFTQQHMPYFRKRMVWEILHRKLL
#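 Material: hSENP1 catalytic domain, recombinant; medium: Tris pH 8 with BME, BSA, NP40 and catalase; compound: single concentration of 10 µM compound, 0.5% DMSO final; technique: FRET read of cyan and yellow fluorescence; timing: 50 min enzyme reaction, room temperature, light-protected; reagent: SFCypet-SUMO1-SFYpet substrate at 25 nM; control set: no-enzyme low, enzyme-DMSO high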
# NR3A LBD binder: modulators (binders) of human NR3A ligand-binding domain | NR3A LBD differential scanning fluorimetry, Tm shift; 0% = protein alone, 100% = glycine-bound protein | AID 1259313 | 340,000 compounds, 2.5% hits | Tm shift relative to glycine control, % at 25 µM;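 active = melting temperature shift of at least 10% of the positive control shift, at one fixed dose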
# H9c2 protect: protects H9c2 cardiomyocytes from peroxide injury; H2O2 injury protection, ATPLite, 2 h; protection from H2O2 cell death, % at 20 µM; 360,000 compounds, 0.63% hits;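 active = compounds giving at least 50% protection of heart cells from peroxide-induced death in the single-dose screen, raw or plate-pattern-corrected value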;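 note: 0% = DMSO wells with peroxide and 100% = DMSO wells without peroxide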
# Arr AP2 block: blocks beta-arrestin peptide binding to AP2 adaptin | FITC-arrestin peptide / GST-AP2 beads, flow cytometry; AP2 beta2 appendage carries R879A mutation | inhibition, % at 10 µM | 340,000 compounds, 0.31% hits;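 active = inhibition above a set limit, near 3 SD of compounds lacking own fluorescence, cut at about 54% in these data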;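 note: plate controls were DMSO wells for no effect and 5 µM unlabelled arrestin peptide for full effect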
#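 System: GST-AP2 R879A glutathione beads | Also added: FITC-arrestin peptide, 50 nM | Times: 12 min plus 1 h, RT | Signal: Bead flow cytometry, FITC channel | Buffer or medium: PBS with 0.05% Tween 20 and 0.1% BSA | Read-out basis: Percent drop in bead-associated FITC signal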
# FAS-TE conf: confirmation of human fatty acid synthase thioesterase inhibitors; shares compounds with FAS-TE inh; recombinant FAS-TE, OMFH fluorogenic substrate, fluorescence; inhibition, % at 15 µM; 2,300 compounds, 45% hits;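 active = compounds inhibiting the enzyme by at least 50% at 15 µM in any one of the replicates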;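 note: 0% = enzyme with DMSO only and 100% = wells lacking enzyme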
# Active calls of the source: *; x = not tested or not shown. A selection: hits, their analogues and other compounds. The true share with any hit is near 4%.
SMILES,iPSC survival up,FAS-TE inh,SENP1 FRET inh,NR3A LBD binder,H9c2 protect,Arr AP2 block,FAS-TE conf
N#Cc1cc(-c2ccccc2)cn(Cc2c(Cl)cccc2Cl)c1=O,-3.0,62.3*,-1.4,11.2*,-4.6,-1.0,24.8*
COc1ccc(N2CC(C)(C)[C@H](CC(=O)Nc3ccccc3)C2=O)cc1,-0.2,-5.4,-2.9,x,10.9,x,x
Cc1ccc(OCCNC(=O)CCNS(=O)(=O)c2ccc(C)cc2)cc1,0.2,-0.7,-0.1,-3.2,-3.6,22.8,x
Cc1csc(SCc2nc3scc(-c4ccccc4)c3c(=O)[nH]2)n1,-0.1,-0.9,2.1,0.7,-0.8,7.8,x
COc1ccc2c(c1)OC[C@H]1[C@H]2N2C(=O)c3cc(F)ccc3NC(=O)[C@@]2(C)[C@H]1c1ccccc1,2.7,74.4*,0.6,-4.3,-4.7,-12.8,1.7
O=C(CCc1ccc(S(=O)(=O)NCCc2ccccc2)cc1)Nc1ccc2c(c1)OCO2,-1.1,10.8,-1.1,-9.1,-8.9,-5.0,x
Cc1cccnc1C1=NOC(Cc2ccccc2)C(=O)N1Cc1ccc2c(c1)OCO2 (centres undefined),-2.1,40.5,-2.4,x,-0.7,x,x
O=C(Nc1ccc(C(=O)O)cc1)/C(=C\c1ccc2c(c1)OCO2)NC(=O)c1ccccc1,-1.3,-10.3,-26.8,-0.9,6.5,11.7,x
COc1ccccc1N(C(=O)c1cncc(Br)c1)c1nc(-c2ccc(C)cc2)cs1,-1.4,55.8*,-0.9,-5.7,-9.5,0.2,8.9
Cc1cccc(N2CCN(S(=O)(=O)c3ccc4c(c3)CC(C)N4C(=O)C3CC3)CC2)c1C (centres undefined),0.4,64.9*,2.0,0.7,-6.7,-2.9,13.6
CN(C)c1ccc(CC(=O)N2CCCC(c3cc(C(=O)Nc4ccc(C(C)(C)C)cc4)no3)C2)cc1 (centres undefined),-0.5,8.7,-1.1,x,-16.7,x,x
O=C(CNc1cc(S(=O)(=O)N2CCCC2)ccc1OCC(F)(F)F)Nc1cccc(C(F)(F)F)c1,-0.8,63.5*,4.5,5.1,-14.5,-1.7,18.3
CC(C)(C)C(=O)Nc1ccc(C(=O)N/N=C/c2ccccc2OC(=O)c2ccc(Cl)cc2)cc1,0.0,75.8*,1.3,21.4*,16.2,3.1,12.5
COc1cccc(-n2c(CN3CCN(c4ccccc4)CC3)nc3ccc([N+](=O)[O-])cc3c2=O)c1,-0.8,71.5*,-2.0,4.6,8.6,-9.8,31.1*
COc1ccc2c(c1)c(CC(=O)Nc1cc(C)ccc1C)c(C)n2C(=O)c1ccc(Cl)cc1,-2.0,21.4,0.9,-4.3,-7.8,28.4,x
Cc1cccn2c(=O)c(/C=C(\C#N)S(=O)(=O)c3ccccc3)c(N3CCN(c4ccccc4)CC3)nc12,0.1,66.1*,-36.3,-0.8,1.5,16.8,0.2
CCC(C)NC(=O)CSc1nc2c(sc(=S)n2Cc2ccco2)c(=O)n1-c1ccccc1 (centres undefined),1.8,50.7*,3.7,-8.4,2.1,5.9,52.7*
O=S(=O)(c1ccc(Br)cc1F)N1CCCCC1CCO (centres undefined),2.4,-7.4,-0.4,0.2,3.1,3.1,x
Fc1cccc(Cc2c(C3CCCCC3)nc3c4ccccc4ccn23)c1,0.0,13.7,-18.0,x,x,x,x
CCOC(=O)c1c(NC(C)=O)sc2c1CCC(C=NCCCN(CC)CC)=C2Sc1ccccc1,-5.5,55.9*,-21.1,1.0,-16.8,42.8,38.1
COc1ccc([C@@H]2[C@@H]3C(=O)N(C(C)(C)C)C(=O)[C@@H]3[C@]3(Cc4ccc(Cl)cc4)C(=O)N(c4ccc(OC)cc4)C(=O)N23)cc1,-2.1,92.4*,2.3,-4.9,-0.1,0.2,28.5
CCOC(=O)CN(C(=O)COc1nc(-c2ccccc2)cc(C)c1C#N)c1cccc(OC)c1,0.0,52.0*,1.9,0.2,7.1,-9.4,3.4
CC1=C(C(=O)OCC(Br)(Br)Br)C(c2cccc([N+](=O)[O-])c2)NC(=O)N1CCCC(=O)O (centres undefined),6.5,56.5*,2.3,-7.4,10.8,2.3,65.0*
Cc1nc2ccccc2c(=O)n1NC(=O)/C=C/c1ccccc1Cl,-0.1,-2.4,1.7,-1.0,9.2,1.1,x
COc1ccc(C(C)=O)cc1CN1C(=O)C(C)ON=C1c1cccc(C(F)(F)F)c1 (centres undefined),-2.4,5.7,1.2,x,-3.0,x,x
SMILES,iPSC survival up,FAS-TE inh,SENP1 FRET inh,NR3A LBD binder,H9c2 protect,Arr AP2 block,FAS-TE conf
CCOc1ccc(NC(=O)COC(=O)c2cc([N+](=O)[O-])ccc2N2CCOCC2)cc1,-0.3,60.9*,2.3,-8.4,4.3,7.5,39.3
O=S(=O)(Nc1cccc(-c2ccc(N3CCCCCC3)nn2)c1)c1cccc(F)c1,0.2,61.0*,-1.0,8.2,-9.2,5.5,0.8
NC(=S)NC1CCS(=O)(=O)C1 (centres undefined),3.9,-2.0,0.1,-0.9,4.9,27.0,x
Cc1cccc(C)c1-n1nnnc1C1(C)CCC(=O)N1CC(F)(F)F (centres undefined),-0.2,-3.4,2.9,x,x,x,x
O=C(N/N=C/c1ccco1)C1CC1c1ccccc1 (centres undefined),-1.2,-9.3,-2.8,-1.2,4.0,40.3,x
C[C@@]12C(=O)N(c3ccc(Br)cc3)C(=O)N1[C@@H]1c3ccccc3OC[C@@H]1[C@H]2c1ccccc1,1.7,60.8*,1.0,0.8,12.6,2.5,24.3
CNC(=O)C[C@H]1C(=O)N(C2CCCCC2)C[C@@H]1c1ccc(Br)cc1,0.3,-4.3,-0.6,x,-6.4,x,x
CCn1cc(C(=O)NCc2ccco2)c(=O)c2cc(S(=O)(=O)N3CCCCCC3)ccc21,-1.0,77.6*,-2.1,-6.4,5.5,3.8,58.4*
Cc1cccc(NC(=O)c2nc[nH]c2C(=O)N[C@@H](CCCCNC(=O)OC(C)(C)C)C(=O)OC(C)(C)C)c1,-3.5,89.8*,-1.1,-8.6,1.7,-1.2,55.3*

# Source: PubChem
